Measurements reported in ChEMBL document CHEMBL5120856, “New salicylic acid derivatives, double inhibitors of glycolate oxidase and lactate dehydrogenase, as effective agents decreasing oxalate production” (Eur J Med Chem, 2022).
pIC50, pKi: −log10 of the molar value. The source made the active and inactive calls. The calls are words filed in the database; no cut-off is given here.

Assays:
2-Hydroxyacid oxidase 1 [1] = molecular target: T1, 2-Hydroxyacid oxidase 1 (Mus musculus, UniProt Q9WU19); assay: Inhibition of N-terminal His-tagged mouse recombinant glycolate oxidase expressed in Escherichia coli BL21 (DE3) cells using glycolate as substrate preincubated for 10 mins followed by substrate addition and measured after 10 mins by Amplex red and horseradish peroxidase based fluorescence assay
T1 sequence (Q9WU19 whole entry): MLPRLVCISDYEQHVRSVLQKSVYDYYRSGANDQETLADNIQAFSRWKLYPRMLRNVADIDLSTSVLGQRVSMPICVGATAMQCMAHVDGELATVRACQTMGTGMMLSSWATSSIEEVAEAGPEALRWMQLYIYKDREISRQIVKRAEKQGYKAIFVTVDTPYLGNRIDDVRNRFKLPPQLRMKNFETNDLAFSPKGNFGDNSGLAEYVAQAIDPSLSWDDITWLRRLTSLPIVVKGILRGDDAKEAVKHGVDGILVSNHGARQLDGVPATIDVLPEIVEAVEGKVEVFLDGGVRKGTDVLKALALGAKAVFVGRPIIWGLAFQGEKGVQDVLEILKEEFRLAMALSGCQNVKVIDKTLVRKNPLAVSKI

[2] = molecular target: T2, L-lactate dehydrogenase A chain (Homo sapiens, UniProt P00338); assay: Inhibition of human recombinant LDHA using pyruvate as substrate preincubated for 10 mins followed by substrate addition and measured every 60 sec for 10 mins in the presence of NADH by fluorescence assay
[3] = molecular target: T3, L-lactate dehydrogenase B chain (Homo sapiens, UniProt P07195); assay: Inhibition of human recombinant LDHB using pyruvate as substrate preincubated for 10 mins followed by substrate addition and measured every 60 sec for 10 mins in the presence of NADH by fluorescence assay
T3 sequence (P07195 whole entry): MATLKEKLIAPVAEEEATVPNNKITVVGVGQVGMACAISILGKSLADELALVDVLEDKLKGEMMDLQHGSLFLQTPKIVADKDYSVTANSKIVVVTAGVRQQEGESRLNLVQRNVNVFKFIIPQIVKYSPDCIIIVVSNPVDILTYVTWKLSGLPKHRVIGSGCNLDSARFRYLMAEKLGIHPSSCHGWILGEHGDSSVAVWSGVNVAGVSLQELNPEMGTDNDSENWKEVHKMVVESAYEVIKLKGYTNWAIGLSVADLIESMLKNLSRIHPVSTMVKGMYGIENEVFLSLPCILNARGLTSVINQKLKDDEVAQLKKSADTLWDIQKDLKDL

2-Hydroxyacid oxidase 1 [4] = molecular target: T4, 2-Hydroxyacid oxidase 1 (Homo sapiens, UniProt Q9UJM8); assay: Non-competitive mixed inhibition of N-terminal His-tagged human recombinant glycolate oxidase expressed in Escherichia coli BL21 (DE3) cells assessed as inhibition constant using varying concentration of glycolate as substrate measured every 60 sec for 15 mins by Amplex red and horseradish peroxidase based fluorescence assay
T4 sequence (Q9UJM8 whole entry): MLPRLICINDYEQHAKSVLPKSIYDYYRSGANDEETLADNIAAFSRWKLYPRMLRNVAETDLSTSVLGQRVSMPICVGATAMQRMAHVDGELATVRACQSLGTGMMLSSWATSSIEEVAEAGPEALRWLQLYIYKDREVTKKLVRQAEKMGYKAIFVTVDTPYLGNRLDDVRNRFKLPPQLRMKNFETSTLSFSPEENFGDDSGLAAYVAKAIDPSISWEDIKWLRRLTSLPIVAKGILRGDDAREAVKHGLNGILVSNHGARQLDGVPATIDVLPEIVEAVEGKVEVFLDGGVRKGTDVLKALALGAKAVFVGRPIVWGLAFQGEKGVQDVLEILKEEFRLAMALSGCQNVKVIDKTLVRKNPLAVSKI

[5] = molecular target: T5, 2-Hydroxyacid oxidase 1 (Homo sapiens) (UniProt Q9UJM8); assay: Reversible inhibition of N-terminal His-tagged human recombinant glycolate oxidase expressed in Escherichia coli BL21 (DE3) cells assessed as enzyme recovery using glycolate as substrate at 10 times of IC50 concentration preincubated for 30 mins followed by substrate addition and measured every 60 sec for 15 mins by jump-dilution based Amplex red and horseradish peroxidase fluorescence assay; settings: time 45.0 min
T5 sequence (whole entry): T4 sequence (Q9UJM8 whole entry)

[6] = molecular target: T2, L-lactate dehydrogenase A chain; assay: Non-competitive inhibition of human recombinant LDHA assessed as inhibition constant using varying concentration of pyruvate as substrate preincubated for 10 mins followed by substrate addition and measured every 60 sec for 10 mins in the presence of NADH by fluorescence assay
[7] = molecular target: T3, L-lactate dehydrogenase B chain; assay: Non-competitive inhibition of human recombinant LDHB assessed as inhibition constant using varying concentration of pyruvate as substrate preincubated for 10 mins followed by substrate addition and measured every 60 sec for 10 mins in the presence of NADH by fluorescence assay
[8] = molecular target: T5, 2-Hydroxyacid oxidase 1 (Homo sapiens); assay: Non-competitive mixed inhibition of N-terminal His-tagged human recombinant glycolate oxidase expressed in Escherichia coli BL21 (DE3) cells assessed as decrease in Vmax with increase in apparent Km using glycolate as substrate upto 60 microM
[9] = molecular target: T2, L-lactate dehydrogenase A chain; assay: Non-competitive inhibition of human recombinant LDHA assessed as decrease in Vmax with no effect on Km using pyruvate as substrate upto 20 uM
Hepatocyte [10] = assay: Inhibition of GO/LDHA in hyperoxaluric-primary hepatocyte isolated from Grhpr-knockdown PH2 C57BL/6 mouse assessed as relative oxalate output at 10 uM measured at 24 hrs in the presence of glycolate relative to control; format: cell-based
Outline: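 Grhpr-/- mouse primary hepatocytes cultured with 10 mM glycolate, inhibitor at 10 μM; extracellular oxalate determined colorimetrically at 24 and 48 h post-treatment, expressed relative to untreated medium (RO); negative RO means below detection limit; three/four replicates, mean ± SD.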

Hepatocyte [11] = assay: Inhibition of GO/LDHA in hyperoxaluric-primary hepatocyte isolated from Hoga1-knockdown PH3 C57BL/6 mouse assessed as relative oxalate output at 10 uM measured at 24 hrs in the presence of hydroxyproline relative to control; format: cell-based
Outline: (§1)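 Hoga1-/- mouse primary hepatocytes challenged with 10 mM hydroxyproline, inhibitor 10 μM; extracellular oxalate measured by colorimetric kit 24 and 48 h after dosing, given as ratio to oxalate without inhibitor; negative values are below detection limit; mean of three/four replicates ± SD.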

Hepatocyte [12] = assay: Inhibition of GO/LDHA in hyperoxaluric-primary hepatocyte isolated from Hoga1-knockdown PH3 C57BL/6 mouse assessed as relative oxalate output at 10 uM measured at 48 hrs in the presence of hydroxyproline relative to control; format: cell-based; outline: as §1
Hepatocyte [13] = assay: Cytotoxicity against hyperoxaluric-primary hepatocyte isolated from Hoga1-knockdown PH3 C57BL/6 mouse assessed as cell death at 10 uM by MTS assay; format: toxicity, cell-based; settings: hepatocytes, Hoga1-knockdown PH3, 10 µM
Outline: (§2)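 Primary hepatocytes from Agxt1-/- (PH1, 5 mM glycolate), Grhpr-/- (PH2, 10 mM glycolate) or Hoga1-/- (PH3, 10 mM hydroxyproline) mice, incubated with inhibitor at 10 μM; viability followed through the oxalate assay by MTS tetrazolium method.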

Hepatocyte [14] = assay: Cytotoxicity against hyperoxaluric-primary hepatocyte isolated from Agxt1-knockdown PH1 C57BL/6 mouse assessed as cell death at 10 uM by MTS assay; format: toxicity, cell-based; settings: hepatocytes, Agxt1-knockdown PH1, 10 µM; outline: as §2
HEK293 = assay: Cytotoxicity against HEK293 cells assessed as reduction in cell viability upto 50 uM measured after 48 hrs by MTT assay; format: toxicity, cell-based; settings: human, hek293, 48 h

N.N.O=C(O)c1cc(-c2ccc(CN(Cc3ccccc3)Cc3ccc(-c4ccc(O)c(C(=O)O)c4)o3)o2)ccc1O showed a pIC50 (2-Hydroxyacid oxidase 1 [1]) of 5.74, a pIC50 [2] of 6.40 and a pIC50 [3] of 6.70. For the same compound, the pKi (2-Hydroxyacid oxidase 1 [4]) was 5.64, the inhibition [5] was “Active” and the pKi [6] was 7.05. For the same compound, the pKi [7] was 6.15, the inhibition [8] was “Active” and the inhibition [9] was “Active”. For the same compound, the fold change (FC) (Hepatocyte [10]) was 0.59, the fold change (FC) (Hepatocyte [11]) was 0.41 and the fold change (FC) (Hepatocyte [12]) was 0.47. For the same compound, the Activity (Hepatocyte [13]) was “Non-Toxic”, the Activity (Hepatocyte [14]) was “Non-Toxic” and the Activity (HEK293) was “Non-Toxic”.
